In ChEMBL document CHEMBL4219021, “Discovery of a Small-Molecule Degrader of Bromodomain and Extra-Terminal (BET) Proteins with Picomolar Cellular Potencies and Capable of Achieving Tumor Regression” (J Med Chem, 2018):
pIC50, pKi: −log10 of the molar value. The source made the active and inactive calls. The rule behind the calls is not given here.

Tests used:
[1] = test system: RS4-11; experiment: Cytotoxicity against human RS4:11 cells assessed as cell growth inhibition after 4 days by WST-8 assay; assay type: functional, cell-based; details: RS4-11, 96 h
[2] = test system: MOLM-13; experiment: Cytotoxicity against human MOLM13 cells assessed as cell growth inhibition after 4 days by WST-8 assay; assay type: functional, cell-based; details: MOLM-13, 96 h
[3] = molecular target: T1, Protein cereblon/Bromodomain-containing protein 4/Cullin-4A (Homo sapiens) (UniProt O60885+Q96SW2+Q13619); experiment: Induction of cereblon/cullin 4A-mediated BRD4 degradation in human RS4:11 cells at 30 to 1000 nM after 3 hrs by Western blot method; assay type: cell-based
Procedure, shortened: (§1)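 Western blot of RS4;11 cells (2 × 10⁶ cells/well) in RPMI 1640 with 10% FBS, 37 °C, 5% CO₂, used within three months of thawing. Compound exposure was 3 h or 24 h at the indicated concentrations. Cells were lysed in RIPA with protease inhibitors, and BRD2, BRD3 and BRD4 were detected with specific antibodies, with GAPDH as loading control.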

[4] = molecular target: T2, Protein cereblon/Bromodomain-containing protein 3/Cullin-4A (Homo sapiens) (UniProt Q15059+Q96SW2+Q13619); experiment: Induction of cereblon/cullin 4A-mediated BRD3 degradation in human RS4:11 cells at 30 to 1000 nM after 3 hrs by Western blot method; assay type: cell-based; procedure, shortened: as §1
T2 sequence (Q13619 whole entry, looked up): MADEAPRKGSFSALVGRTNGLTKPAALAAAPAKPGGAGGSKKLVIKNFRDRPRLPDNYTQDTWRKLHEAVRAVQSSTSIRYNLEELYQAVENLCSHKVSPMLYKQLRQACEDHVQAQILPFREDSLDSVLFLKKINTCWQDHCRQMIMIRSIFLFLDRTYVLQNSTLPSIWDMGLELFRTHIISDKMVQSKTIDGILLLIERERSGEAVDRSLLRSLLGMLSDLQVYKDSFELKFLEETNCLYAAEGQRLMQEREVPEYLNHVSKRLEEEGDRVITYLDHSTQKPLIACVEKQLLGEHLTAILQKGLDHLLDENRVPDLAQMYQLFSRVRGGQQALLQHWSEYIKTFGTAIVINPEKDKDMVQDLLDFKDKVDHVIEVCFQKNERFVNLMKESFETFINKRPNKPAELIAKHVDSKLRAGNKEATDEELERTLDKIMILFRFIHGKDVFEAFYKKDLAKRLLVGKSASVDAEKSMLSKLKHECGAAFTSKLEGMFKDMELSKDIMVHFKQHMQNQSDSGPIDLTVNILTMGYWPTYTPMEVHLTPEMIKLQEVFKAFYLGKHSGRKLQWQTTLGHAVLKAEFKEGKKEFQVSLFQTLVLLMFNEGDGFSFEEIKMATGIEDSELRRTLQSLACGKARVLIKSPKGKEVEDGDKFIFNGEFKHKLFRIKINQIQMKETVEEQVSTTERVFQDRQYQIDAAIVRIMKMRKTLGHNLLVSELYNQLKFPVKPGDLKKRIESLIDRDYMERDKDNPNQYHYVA
T2 sequence (Q15059 whole entry, looked up): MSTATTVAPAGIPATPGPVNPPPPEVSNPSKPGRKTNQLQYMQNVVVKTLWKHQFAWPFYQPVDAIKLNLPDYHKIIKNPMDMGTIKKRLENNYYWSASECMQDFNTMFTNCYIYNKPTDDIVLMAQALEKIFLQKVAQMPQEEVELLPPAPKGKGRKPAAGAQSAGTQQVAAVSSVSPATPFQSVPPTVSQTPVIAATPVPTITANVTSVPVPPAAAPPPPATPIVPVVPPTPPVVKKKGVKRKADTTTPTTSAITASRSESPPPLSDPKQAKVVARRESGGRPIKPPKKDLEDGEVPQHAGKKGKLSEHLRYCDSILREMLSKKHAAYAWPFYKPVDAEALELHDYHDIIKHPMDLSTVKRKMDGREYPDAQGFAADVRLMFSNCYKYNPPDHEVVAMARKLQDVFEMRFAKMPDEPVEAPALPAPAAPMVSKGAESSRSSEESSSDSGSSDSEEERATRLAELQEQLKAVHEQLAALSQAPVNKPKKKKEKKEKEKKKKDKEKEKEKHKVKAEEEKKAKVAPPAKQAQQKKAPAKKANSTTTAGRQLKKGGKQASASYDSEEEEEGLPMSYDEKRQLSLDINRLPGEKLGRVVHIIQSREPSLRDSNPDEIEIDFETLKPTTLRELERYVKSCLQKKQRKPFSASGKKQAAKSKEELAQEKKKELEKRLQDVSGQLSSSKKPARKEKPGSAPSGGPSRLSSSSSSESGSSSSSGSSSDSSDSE
T2 sequence (Q96SW2 whole entry, looked up): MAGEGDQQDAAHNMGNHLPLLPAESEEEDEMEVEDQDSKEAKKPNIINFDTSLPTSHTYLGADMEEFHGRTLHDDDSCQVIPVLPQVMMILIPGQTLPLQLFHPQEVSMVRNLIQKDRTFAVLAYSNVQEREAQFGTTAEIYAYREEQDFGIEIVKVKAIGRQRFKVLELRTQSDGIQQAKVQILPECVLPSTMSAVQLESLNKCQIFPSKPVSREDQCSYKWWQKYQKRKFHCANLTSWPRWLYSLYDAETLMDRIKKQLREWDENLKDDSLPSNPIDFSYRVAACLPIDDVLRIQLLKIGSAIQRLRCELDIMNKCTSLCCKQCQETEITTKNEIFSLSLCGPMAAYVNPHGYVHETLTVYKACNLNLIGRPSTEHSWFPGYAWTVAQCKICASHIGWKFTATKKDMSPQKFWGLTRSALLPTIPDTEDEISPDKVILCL

[5] = molecular target: T3, Protein cereblon/Bromodomain-containing protein 2/Cullin-4A (Homo sapiens) (UniProt P25440+Q96SW2+Q13619); experiment: Induction of cereblon/cullin 4A-mediated BRD2 degradation in human RS4:11 cells at 30 to 1000 nM after 3 hrs by Western blot method; assay type: cell-based
T3 sequence (P25440 whole entry, looked up): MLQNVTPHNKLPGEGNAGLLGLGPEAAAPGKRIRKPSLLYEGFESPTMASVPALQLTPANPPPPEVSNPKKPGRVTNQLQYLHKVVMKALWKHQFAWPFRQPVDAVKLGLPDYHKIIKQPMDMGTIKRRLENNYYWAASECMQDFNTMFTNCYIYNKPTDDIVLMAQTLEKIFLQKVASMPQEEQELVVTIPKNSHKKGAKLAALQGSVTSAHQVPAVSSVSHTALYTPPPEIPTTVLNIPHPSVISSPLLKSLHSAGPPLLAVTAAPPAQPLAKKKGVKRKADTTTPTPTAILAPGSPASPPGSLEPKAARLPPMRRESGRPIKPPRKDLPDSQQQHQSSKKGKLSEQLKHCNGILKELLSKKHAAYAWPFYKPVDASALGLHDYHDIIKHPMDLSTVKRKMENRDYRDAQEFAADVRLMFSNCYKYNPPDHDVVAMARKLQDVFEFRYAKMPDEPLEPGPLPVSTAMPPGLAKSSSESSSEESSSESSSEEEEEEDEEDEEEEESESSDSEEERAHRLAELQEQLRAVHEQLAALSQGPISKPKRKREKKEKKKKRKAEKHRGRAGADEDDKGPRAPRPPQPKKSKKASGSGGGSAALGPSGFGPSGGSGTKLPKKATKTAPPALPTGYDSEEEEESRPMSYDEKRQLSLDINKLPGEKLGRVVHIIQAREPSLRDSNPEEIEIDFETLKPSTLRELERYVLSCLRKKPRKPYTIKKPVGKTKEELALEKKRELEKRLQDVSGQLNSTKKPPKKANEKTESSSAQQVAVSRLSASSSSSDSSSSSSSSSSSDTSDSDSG
T3 sequence (Q13619 whole entry, looked up): as the sequence (Q13619 whole entry, looked up) above
T3 sequence (Q96SW2 whole entry, looked up): as the sequence (Q96SW2 whole entry, looked up) above
Procedure, shortened: (§2)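 RS4;11 cells (2 × 10⁶/well) treated for 3 h at the indicated concentrations. Lysed in RIPA with protease inhibitors and immunoblotted for BRD2, BRD3 and BRD4 with specific antibodies.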

[6] = molecular target: T4, Bromodomain-containing protein 2 (Homo sapiens, UniProt P25440); experiment: Inhibition of FAM-labeled ZBA248 binding to recombinant N-terminal His6-tagged BRD2 bromodomain 1 (72 to 205 residues) (unknown origin) expressed in Escherichia coli Rosetta2 DE3 after 30 mins by fluorescence polarization assay
T4 sequence (P25440 whole entry, the tested form may be a part): as the sequence (P25440 whole entry, looked up) above

[7] = molecular target: T4, Bromodomain-containing protein 2; experiment: Inhibition of FAM-labeled ZBA248 binding to recombinant N-terminal His6-tagged BRD2 bromodomain 2 (349 to 460 residues) (unknown origin) expressed in Escherichia coli Rosetta2 DE3 after 30 mins by fluorescence polarization assay
[8] = molecular target: T5, Bromodomain-containing protein 3 (Homo sapiens, UniProt Q15059); experiment: Inhibition of FAM-labeled ZBA248 binding to recombinant N-terminal His6-tagged BRD3 bromodomain 1 (24 to 144 residues) (unknown origin) expressed in Escherichia coli Rosetta2 DE3 after 30 mins by fluorescence polarization assay
T5 sequence (Q15059 whole entry, the tested form may be a part): as the sequence (Q15059 whole entry, looked up) above

[9] = molecular target: T5, Bromodomain-containing protein 3; experiment: Inhibition of FAM-labeled ZBA248 binding to recombinant N-terminal His6-tagged BRD3 bromodomain 2 (306 to 417residues) (unknown origin) expressed in Escherichia coli Rosetta2 DE3 after 30 mins by fluorescence polarization assay
[10] = molecular target: T6, Bromodomain-containing protein 4 (Homo sapiens, UniProt O60885); experiment: Inhibition of FAM-labeled ZBA248 binding to recombinant N-terminal His6-tagged BRD4 bromodomain 1 (44 to 168 residues) (unknown origin) expressed in Escherichia coli Rosetta2 DE3 after 30 mins by fluorescence polarization assay
[11] = molecular target: T6, Bromodomain-containing protein 4; experiment: Inhibition of FAM-labeled ZBA248 binding to recombinant N-terminal His6-tagged BRD4 bromodomain 2 (333 to 460 residues) (unknown origin) expressed in Escherichia coli Rosetta2 DE3 after 30 mins by fluorescence polarization assay
[12] = molecular target: T3, Protein cereblon/Bromodomain-containing protein 2/Cullin-4A (Homo sapiens); experiment: Induction of cereblon/cullin 4A-mediated BRD2 degradation in human MOLM13 cells after 3 hrs by Western blot method; assay type: cell-based
[13] = molecular target: T2, Protein cereblon/Bromodomain-containing protein 3/Cullin-4A (Homo sapiens); experiment: Induction of cereblon/cullin 4A-mediated BRD3 degradation in human MOLM13 cells after 3 hrs by Western blot method; assay type: cell-based
[14] = molecular target: T1, Protein cereblon/Bromodomain-containing protein 4/Cullin-4A (Homo sapiens); experiment: Induction of cereblon/cullin 4A-mediated BRD4 degradation in human MOLM13 cells after 3 hrs by Western blot method; assay type: cell-based
[15] = molecular target: T1, Protein cereblon/Bromodomain-containing protein 4/Cullin-4A (Homo sapiens); experiment: Induction of cereblon/cullin 4A-mediated BRD4 degradation in human RS4:11 cells at 30 to 300 nM after 3 hrs by Western blot method; assay type: cell-based; procedure, shortened: as §1
[16] = molecular target: T2, Protein cereblon/Bromodomain-containing protein 3/Cullin-4A (Homo sapiens); experiment: Induction of cereblon/cullin 4A-mediated BRD3 degradation in human RS4:11 cells at 30 to 300 nM after 3 hrs by Western blot method; assay type: cell-based; procedure, shortened: as §1
[17] = molecular target: T3, Protein cereblon/Bromodomain-containing protein 2/Cullin-4A (Homo sapiens); experiment: Induction of cereblon/cullin 4A-mediated BRD2 degradation in human RS4:11 cells at 30 to 300 nM after 3 hrs by Western blot method; assay type: cell-based; procedure, shortened: as §2
[18] = molecular target: T2, Protein cereblon/Bromodomain-containing protein 3/Cullin-4A (Homo sapiens); experiment: Induction of cereblon/cullin 4A-mediated BRD3 degradation in human RS4:11 cells after 3 hrs by Western blot method; assay type: cell-based; procedure, shortened: as §2
[19] = molecular target: T1, Protein cereblon/Bromodomain-containing protein 4/Cullin-4A (Homo sapiens); experiment: Induction of cereblon/cullin 4A-mediated BRD4 degradation in human RS4:11 cells after 3 hrs by Western blot method; assay type: cell-based; procedure, shortened: as §1
[20] = molecular target: T3, Protein cereblon/Bromodomain-containing protein 2/Cullin-4A (Homo sapiens); experiment: Induction of cereblon/cullin 4A-mediated BRD2 degradation in human RS4:11 cells after 3 hrs by Western blot method; assay type: cell-based; procedure, shortened: as §2
[21] = molecular target: T3, Protein cereblon/Bromodomain-containing protein 2/Cullin-4A (Homo sapiens); experiment: Induction of cereblon/cullin 4A-mediated BRD2 degradation in human RS4:11 cells at 3 to 30 nM after 3 hrs by Western blot method; assay type: cell-based; procedure, shortened: as §2
[22] = molecular target: T2, Protein cereblon/Bromodomain-containing protein 3/Cullin-4A (Homo sapiens); experiment: Induction of cereblon/cullin 4A-mediated BRD3 degradation in human RS4:11 cells at 3 to 30 nM after 3 hrs by Western blot method; assay type: cell-based; procedure, shortened: as §1
[23] = molecular target: T1, Protein cereblon/Bromodomain-containing protein 4/Cullin-4A (Homo sapiens); experiment: Induction of cereblon/cullin 4A-mediated BRD4 degradation in human RS4:11 cells at 3 to 10 nM after 3 hrs by Western blot method; assay type: cell-based; procedure, shortened: as §1
[24] = molecular target: T2, Protein cereblon/Bromodomain-containing protein 3/Cullin-4A (Homo sapiens); experiment: Induction of cereblon/cullin 4A-mediated BRD3 degradation in human RS4:11 cells at 3 to 10 nM after 3 hrs by Western blot method; assay type: cell-based; procedure, shortened: as §1
[25] = molecular target: T3, Protein cereblon/Bromodomain-containing protein 2/Cullin-4A (Homo sapiens); experiment: Induction of cereblon/cullin 4A-mediated BRD2 degradation in human RS4:11 cells at 3 to 10 nM after 3 hrs by Western blot method; assay type: cell-based; procedure, shortened: as §2

## CCn1nc(C2CC2)cc1Nc1nc(C(=O)NCCCCCc2cccc3c2CN(C2CCC(=O)N(C)C2=O)C3=O)nc2[nH]c3cc(-c4c(C)noc4C)c(OC)cc3c12 (stereo not given)
[1]
  pIC50: 7.45
[2]
  pIC50: 7.08
[3]
  Activity: inactive
[4]
  Activity: inactive
[5]
  Activity: inactive

## CNC(=O)c1ncc2c(n1)[nH]c1cc(-c3c(C)noc3C)c(OC)cc12
[6]
  pIC50: 6.66
  pKi: 7.00
[7]
  pIC50: 6.65
  pKi: 7.24
[8]
  pIC50: 6.53
  pKi: 7.09
[9]
  pIC50: 6.72
  pKi: 7.37
[10]
  pIC50: 6.32
  pKi: 6.82
[11]
  pIC50: 6.20
  pKi: 6.69

## CCn1nc(C2CC2)cc1Nc1nc(C(=O)NCCCCCNc2cccc3c2C(=O)N(C2CCC(=O)NC2=O)C3=O)nc2[nH]c3cc(-c4c(C)noc4C)c(OC)cc3c12 (stereo not given)
[1]
  pIC50: 9.85
[2]
  pIC50: 8.68
[12]
  Activity: Active
[13]
  Activity: Active
[14]
  Activity: Active

## COc1cc2c(cc1-c1c(C)noc1C)[nH]c1nc(C(=O)NCCCCCc3cccc4c3CN(C3CCC(=O)NC3=O)C4=O)ncc12 (stereo not given)
[1]
  pIC50: < 6.00
[2]
  pIC50: < 6.00

## Cc1sc2c(c1C)C(c1ccc(Cl)cc1)=N[C@@H](CC(=O)NCCCCNC(=O)COc1cccc3c1C(=O)N(C1CCC(=O)NC1=O)C3=O)c1nnc(C)n1-2 (stereo not given in full)
[2]
  pIC50: 6.18
[15]
  Activity: Active
[16]
  Activity: Active
[17]
  Activity: Active

## CCn1nc(C2CC2)cc1Nc1nc(C(=O)NCCCc2cccc3c2CN(C2CCC(=O)NC2=O)C3=O)nc2[nH]c3cc(-c4c(C)noc4C)c(OC)cc3c12 (stereo not given)
[1]
  pIC50: 8.02
[2]
  pIC50: 7.14
[18]
  Activity: Dose-dependent effect
[19]
  Activity: Dose-dependent effect
[20]
  Activity: Dose-dependent effect

## CCn1nc(C2CC2)cc1Nc1nc(C(=O)NCCCCc2cccc3c2CN(C2CCC(=O)NC2=O)C3=O)nc2[nH]c3cc(-c4c(C)noc4C)c(OC)cc3c12 (stereo not given)
[1]
  pIC50: 9.01
[2]
  pIC50: 7.86
[18]
  Activity: Dose-dependent effect
[19]
  Activity: Dose-dependent effect
[20]
  Activity: Dose-dependent effect

## CCn1nc(C2CC2)cc1Nc1nc(C(=O)NCCCNc2cccc3c2C(=O)N(C2CCC(=O)NC2=O)C3=O)nc2[nH]c3cc(-c4c(C)noc4C)c(OC)cc3c12 (stereo not given)
[1]
  pIC50: 8.62
[2]
  pIC50: 8.02

## CCn1nc(C2CC2)cc1Nc1nc(C(=O)NCCOCCCc2cccc3c2C(=O)N(C2CCC(=O)NC2=O)C3=O)nc2[nH]c3cc(-c4c(C)noc4C)c(OC)cc3c12 (stereo not given)
[1]
  pIC50: 9.38
[2]
  pIC50: 8.23

## CCn1nc(C2CC2)cc1Nc1nc(C(=O)NCCCCCc2cccc3c2C(=O)N(C2CCC(=O)NC2=O)C3=O)nc2[nH]c3cc(-c4c(C)noc4C)c(OC)cc3c12 (stereo not given)
[1]
  pIC50: 9.85
[2]
  pIC50: 8.68

## CCn1nc(C2CC2)cc1Nc1nc(C(=O)NCCCCNc2cccc3c2C(=O)N(C2CCC(=O)NC2=O)C3=O)nc2[nH]c3cc(-c4c(C)noc4C)c(OC)cc3c12 (stereo not given)
[1]
  pIC50: 9.35
[2]
  pIC50: 8.30

## Cc1sc2c(c1C)C(c1ccc(Cl)cc1)=N[C@@H](CC(=O)Nc1ccc(OCCOCCOCCOCCNc3cccc4c3C(=O)N(C3CCC(=O)NC3=O)C4=O)cc1)c1nnc(C)n1-2 (stereo not given in full)
[21]
  Activity: Active
[22]
  Activity: Active

## CCn1nc(C2CC2)cc1Nc1nc(C(=O)NCCCCCCc2cccc3c2C(=O)N(C2CCC(=O)NC2=O)C3=O)nc2[nH]c3cc(-c4c(C)noc4C)c(OC)cc3c12 (stereo not given)
[1]
  pIC50: 9.77
[2]
  pIC50: 8.60

## CCn1nc(C2CC2)cc1Nc1nc(C(=O)NCCCCCCCOc2cccc3c2C(=O)N(C2CCC(=O)NC2=O)C3=O)nc2[nH]c3cc(-c4c(C)noc4C)c(OC)cc3c12 (stereo not given)
[1]
  pIC50: 9.32
[2]
  pIC50: 8.41

## CCn1nc(C2CC2)cc1Nc1nc(C(=O)NCCCCCCNc2cccc3c2C(=O)N(C2CCC(=O)NC2=O)C3=O)nc2[nH]c3cc(-c4c(C)noc4C)c(OC)cc3c12 (stereo not given)
[1]
  pIC50: 9.20
[2]
  pIC50: 8.43

## CCn1nc(C2CC2)cc1Nc1nc(C(=O)NCCCCCCc2cccc3c2CN(C2CCC(=O)NC2=O)C3=O)nc2[nH]c3cc(-c4c(C)noc4C)c(OC)cc3c12 (stereo not given)
[1]
  pIC50: 10.43
[2]
  pIC50: 9.00
[18]
  Activity: Dose-dependent effect
[19]
  Activity: Dose-dependent effect
[20]
  Activity: Dose-dependent effect

## CCn1nc(C2CC2)cc1Nc1nc(C(=O)NCCNc2cccc3c2C(=O)N(C2CCC(=O)NC2=O)C3=O)nc2[nH]c3cc(-c4c(C)noc4C)c(OC)cc3c12 (stereo not given)
[1]
  pIC50: 8.32
[2]
  pIC50: 7.16

## CCn1nc(C2CC2)cc1Nc1nc(C(=O)NCCCCNC(=O)CNc2cccc3c2C(=O)N(C2CCC(=O)NC2=O)C3=O)nc2[nH]c3cc(-c4c(C)noc4C)c(OC)cc3c12 (stereo not given)
[1]
  pIC50: 8.60
[2]
  pIC50: 7.70

## CCn1nc(C2CC2)cc1Nc1nc(C(=O)NCCCCNC(=O)COc2cccc3c2C(=O)N(C2CCC(=O)NC2=O)C3=O)nc2[nH]c3cc(-c4c(C)noc4C)c(OC)cc3c12 (stereo not given)
[1]
  pIC50: 8.37
[2]
  pIC50: 7.34
[23]
  Activity: Active
[24]
  Activity: Active
[25]
  Activity: Active

## CCn1nc(C2CC2)cc1Nc1nc(C(=O)NCCCCCCCNc2cccc3c2C(=O)N(C2CCC(=O)NC2=O)C3=O)nc2[nH]c3cc(-c4c(C)noc4C)c(OC)cc3c12 (stereo not given)
[1]
  pIC50: 9.70
[2]
  pIC50: 8.92
[12]
  Activity: Active
[13]
  Activity: Active
[14]
  Activity: Active

## CCn1nc(C2CC2)cc1Nc1nc(C(=O)NCCOCCCc2cccc3c2CN(C2CCC(=O)NC2=O)C3=O)nc2[nH]c3cc(-c4c(C)noc4C)c(OC)cc3c12 (stereo not given)
[1]
  pIC50: 9.05
[2]
  pIC50: 8.27
